High-throughput results (PubChem BioAssay)
Most compounds without a hit are left out; they make up all but 1.8% or so of the library.
DDE Tn6 FP inh – DD(E)-Tn6 binding inhibition, primary FP screen | P02675 | Fibrin DD(E) TRITC-Tn6 fluorescence polarization displacement | inhibition, % at 8.3 µM | 370,000 tested, 0.21% active | AID 720509;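 active means inhibition above a per-campaign cutoff: mean of compounds within control limits plus 3 SD, cut at about 15% in these data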;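 further: 0% = median of all compound wells on the plate and 100% = blocking peptide control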
ARNT-TACC3 inh – ARNT/TACC3 interaction disruption | Q9Y6A5 | 390,000 tested, 0.66% active | inhibition, % at 9.99 µM | AID 623870 | AlphaScreen His-ARNT PAS-B/GST-TACC3 binding, luminescence; TACC3 fragment carries E629A point mutation;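 active means mean inhibition of replicates at least 50% and at least half of replicates each reaching 50%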;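 further: 0% = complete ARNT plus TACC3 wells and 100% = ARNT alone without TACC3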
CAL PDZ FP-1 – inhibitors of human CAL PDZ peptide binding; Q9HD26; purified CAL PDZ, TMR-peptide fluorescence polarization, 1 h; inhibition, % at 24.9 µM; 300,000 tested, 0.92% active;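 active means mean inhibition of at least 30% with at least half of replicates also reaching 30%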;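 further: 0% = DMSO neutral control and 100% = excess unlabeled competitor peptide PRC23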
CAL PDZ FP-2 – human CAL PDZ-peptide interaction inhibition. 330,000 tested, 0.02% active. inhibition, % at 20 µM. purified CAL PDZ, TMR-peptide fluorescence polarization, 1 h;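 active means highest replicate inhibition of at least 40%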;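 further: plate controls were DMSO neutral control wells for no effect and unlabeled competitor peptide control wells for full effect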
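Test system: tagged CAL PDZ domain / Buffer or medium: sodium phosphate/NaCl buffer pH 7.4 with TCEP, IgG, Thesit / Reagent: TMR-labelled reporter peptide T*-PRC34 bound in PDZ groove / Compound dosing: single point, 20 µM / Schedule: 1 h incubation at room temperature before polarization reading / Technique: fluorescence polarization (mP) / Benchmarks: unlabelled peptide, DMSO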
Tn7 DDE FP – inhibitors of Tn7 peptide binding to human fibrin DD(E); AID 720508; 370,000 tested, 0.13% active; inhibition, % at 8.3 µM; FP displacement of FITC-Tn7 peptide from fibrin DD(E); 0% = median of compound wells per plate;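 active means inhibition above the mean of compounds falling within the control limits plus 3 SD of them, cut at about 14% in these data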;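 further: 0% = plate median of compound wells and 100% = 10 µM Aha-Tn7 peptide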
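Test system: human clot-derived fibrin DD(E) complex / Quantity: 2 µM final DD(E) protein / Incubation: 10 min plus 3 h, room temperature / Measured by: fluorescence polarization / Benchmarks: high control of 10 µM Aha-Tn7 peptide / Replicates: singlicate testing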
GRK2 aptamer HTS – inhibitors of human GRK2 displacing RNA aptamer. 330,000 tested, 0.59% active. bead flow cytometry, FAM-aptamer displacement from GRK2. AID 488847. inhibition of aptamer binding, % at 10 µM. P25098;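 active means inhibition of aptamer binding above 40%, roughly 3 SD of noise, on plates passing a quality check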;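 further: median bead fluorescence of bound FAM aptamer so fluorescent compounds give negative values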
Target sequence (P25098 whole entry, looked up): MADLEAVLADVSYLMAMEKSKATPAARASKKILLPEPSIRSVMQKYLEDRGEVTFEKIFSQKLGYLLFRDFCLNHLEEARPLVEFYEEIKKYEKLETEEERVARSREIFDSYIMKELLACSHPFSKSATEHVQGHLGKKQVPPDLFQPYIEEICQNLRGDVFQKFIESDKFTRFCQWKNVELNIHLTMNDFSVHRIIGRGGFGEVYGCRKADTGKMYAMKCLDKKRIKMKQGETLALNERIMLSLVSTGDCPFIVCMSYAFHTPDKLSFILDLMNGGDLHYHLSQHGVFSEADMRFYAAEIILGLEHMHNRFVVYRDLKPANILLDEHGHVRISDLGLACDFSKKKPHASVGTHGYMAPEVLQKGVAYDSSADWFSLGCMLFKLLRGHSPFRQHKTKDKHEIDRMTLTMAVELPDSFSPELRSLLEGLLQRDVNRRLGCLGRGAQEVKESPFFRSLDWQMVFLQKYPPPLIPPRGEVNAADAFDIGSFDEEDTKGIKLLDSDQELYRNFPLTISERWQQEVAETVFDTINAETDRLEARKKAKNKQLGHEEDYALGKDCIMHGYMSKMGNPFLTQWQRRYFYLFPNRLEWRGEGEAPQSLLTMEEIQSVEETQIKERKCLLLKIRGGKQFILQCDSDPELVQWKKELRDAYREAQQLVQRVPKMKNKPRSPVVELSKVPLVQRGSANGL
GRK2 inh confirm – confirmation of human GRK2 inhibitors displacing RNA aptamer. 2,000 tested, 4% active. bead-bound GRK2, FAM-aptamer displacement, flow cytometry. shares compounds with GRK2 aptamer HTS. aptamer displacement, % at 10 µM;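 active means aptamer displacement above 40%, near three times the noise of non-fluorescent compounds, on plates passing quality checks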;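 further: negative values mostly reflect intrinsic compound fluorescence rather than true enhancement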
Aptamer quench SP – aptamer fluorescence quenching in GRK2 counter-screen. shares compounds with GRK2 aptamer HTS. Carboxyfluorescein RNA aptamer on beads, flow cytometry quenching; hits give low values. fluorescence response (% of DMSO), % at 10 µM. 2,000 tested, under 10 active. AID 504580;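 active means compounds that quench the bead-bound fluorescent RNA probe, cutting fluorescence to under half of the solvent control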;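 further: counterscreen run without GRK2 so only probe quenching by compound is measured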
GRK2 confirm 2 – human GRK2 inhibition confirmation, cherry pick 2 | shares compounds with GRK2 aptamer HTS | bead-bound GRK2, FAM-aptamer displacement, flow cytometry | inhibition of aptamer binding, % at 10 µM | 360 tested, under 10 active | AID 504782;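 active means inhibition of aptamer binding above 40%, about triple the noise seen with nonglowing compounds, on plates passing quality control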;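 further: negative values mostly come from compounds that fluoresce themselves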
FAM quench CP2 – aptamer fluorescence quenching in GRK2 counter-screen | AID 588494 | fluorescence response vs DMSO, % at 10 µM | shares compounds with GRK2 aptamer HTS | carboxyfluorescein RNA aptamer beads, flow cytometry quenching; hits give low values | 360 tested, under 10 active;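 active means response vs DMSO under 50%, meaning signal dropped by over half, treated as fluorescence quencher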;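 further: labelled aptamer on streptavidin beads without GRK2 as a quench counter-screen; 100% = bead fluorescence of DMSO wells and lower means quenching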
* marks the source's active call; other numbers are inactive results; . = not tested or not shown.

SMILES	DDE Tn6 FP inh	ARNT-TACC3 inh	CAL PDZ FP-1	CAL PDZ FP-2	Tn7 DDE FP	GRK2 aptamer HTS	GRK2 inh confirm	Aptamer quench SP	others
CC(=O)Nc1nc2c(ccc3ccccc32)s1	-6	-10	3	-2	-4	2	.	.	GRK2 confirm 2=13;FAM quench CP2=101
Cc1noc(C)c1NC(=O)N[C@@H]1C=C[C@H](CC(=O)N2CCCCC2)O[C@@H]1CO	.	1	.	.	.	.	.	.
O=c1[nH]c2cc(Br)c(Br)nc2[nH]1	5	.	.	.	7	.	.	.
Cc1noc(C)c1NC(=O)Nc1ccc2c(c1)C(=O)N([C@@H](C)CO)C[C@@H](C)[C@H](CN(C)C)OCCCC[C@H](C)O2	.	-1	.	.	.	.	.	.
CN1CCN(C(=O)C[C@@H]2C[C@H]3c4cc(NC(=O)Nc5ccccc5)ccc4O[C@H]3[C@H](CO)O2)CC1	.	-7	.	.	.	.	.	.
Cc1cc(C)c2nc(-c3ccccn3)cc(C(=O)Nc3ccc(S(=O)(=O)Nc4cc(C)on4)cc3)c2c1	-3	13	-2	-3	4	0	-4	95
Cc1ccccc1C(=O)NNC(=O)c1cccc([N+](=O)[O-])c1	2	-19	.	0	2	60*	-4	101
Nc1c(C(=O)NCc2cccs2)nnn1CC(=O)Nc1cccc(Cl)c1	-4	-3	-6	-3	-3	42*	.	.	GRK2 confirm 2=2;FAM quench CP2=97
O=C(C1CCCO1)N1CCN(C(=S)Nc2cccc(F)c2)CC1 (stereo not drawn)	-1	-20	1	0	-6	0	.	.
COC(=O)C1=C(C)N(Cc2ccccc2C(F)(F)F)C(=NCc2ccc3c(c2)OCO3)NC1c1ccccc1 (stereo not drawn)	-4	.	.	.	-2	.	.	.
C/C(=N\NC(=O)CCCNc1ccccc1)c1ccncc1	4	4	-5	0	-1	2	.	.
CCN(CC)Cc1csc(C(N)=O)c1	3	-3	-3	0	-2	14	-3	101
COc1ccc(NC(=O)CSc2nnc(Cn3cnc4ccccc43)n2C)cc1	-2	1	-2	-2	4	0	.	.
O=[N+]([O-])c1cccc2c(S(=O)(=O)N3CCCCC3)cccc12	1	13	0	-1	13	0	.	.
COc1ccc(Nc2oc(-c3ccccc3)nc2C#N)cc1	0	-4	-3	0	-2	52*	0	102
O=C(Nc1ccc(Nc2ccccc2)cc1)c1ccccc1	4	.	.	.	-5	100*	5	93
O=c1[nH]c(CN2CCN(C/C=C/c3ccccc3)CC2)nc2ccccc12	-6	2	-2	-3	2	2	.	.	GRK2 confirm 2=19;FAM quench CP2=98
CC(=O)N/C(=N/c1nc(C)cc(C)n1)Nc1cccc(C)c1C	-3	14	-1	-1	4	17	0	98
Cc1cccc(C)c1NC(=O)COC(=O)CNC(=O)C1CCCCC1	-8	0	4	0	-11	95*	0	98
CCCNC(=O)CSc1nc(COc2ccccc2)nc2ccccc12	-2	1	-1	-2	0	2	.	.
